MrgX1 agonist = agonists of human MrgX1 receptor; B-score at 10 µM; Q96LB2; MrgX1-HEK293 cells, Fluo-4 calcium fluorescence, agonist mode; active compounds read high; 310,000 compounds, 0.44% hits;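 active means calcium response B-score plate-corrected fluorescence ratio at least 3 library SD, with starting fluorescence B-score inside 5 SD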
Target sequence (Q96LB2 whole entry, looked up): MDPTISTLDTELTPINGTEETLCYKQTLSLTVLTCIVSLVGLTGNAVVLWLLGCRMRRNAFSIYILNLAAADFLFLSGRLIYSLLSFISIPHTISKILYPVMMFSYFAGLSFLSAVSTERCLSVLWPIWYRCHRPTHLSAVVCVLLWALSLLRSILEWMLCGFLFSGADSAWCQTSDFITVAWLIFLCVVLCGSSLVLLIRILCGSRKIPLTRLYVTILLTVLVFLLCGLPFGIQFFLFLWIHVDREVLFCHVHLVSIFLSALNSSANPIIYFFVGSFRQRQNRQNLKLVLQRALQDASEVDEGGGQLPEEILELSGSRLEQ
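Material – MrgX1-expressing HEK293 cells · Input – 15,000 cells seeded per well · Dosing – compound as first of three additions · Times – overnight seeding, then 1 h dark dye loading · Measured by – kinetic Fluo-4 NW fluorescence of intracellular calcium · Read-out – B-scored fluorescence response ratio · Benchmarks – positive and negative control wells on each plate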
Hep lipid drop = modulators of hepatic lipid droplet formation; AML12 mouse hepatocytes, oleate lipid droplets, BODIPY imaging; inhibition, % at 6.5 µM; 240,000 compounds, 0.4% hits; AID 1656;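 active means lipid droplet intensity inhibited by at least 50%, with more than 500 cells counted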
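Test system: AML12 hepatocytes (mouse); reagent: oleate loading, 100 µM; dosing: one dose, 6.5 µM compound; incubation: overnight exposure; signal: fluorescence imaging, 20x objective, two fields per well; read-out basis: % inhibition of corrected integrated BODIPY droplet signal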
MrgX1 allo act = allosterically activates human MrgX1 receptor signaling. Q96LB2. MrgX1-HEK293, Fluo-4 calcium flux, FDSS; active compounds read high. B-score at 10 µM. 310,000 compounds, 0.63% hits. AID 588675;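 active means plate-corrected calcium response at least 3 library SD above typical, normal starting fluorescence, not activating the receptor alone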;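 further: compound read alongside a low EC10 to EC30 dose of BAM8-22 agonist; peak minus trough fluorescence over baseline measured at the second addition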
MrgX1 antagonist = blocks BAM8-22 activation of human MrgX1 receptor | Q96LB2 | MRGX1-HEK293 calcium flux, Fluo-4, BAM8-22 antagonism; active compounds read low | B-score at 10 µM | 310,000 compounds, 1.3% hits;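 active means calcium-response B-score plate-corrected more than 3 library SD below zero, starting fluorescence within 5 deviations, no agonist response on first addition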;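 further: peak minus trough fluorescence over baseline after final BAM8-22 challenge near maximal dose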
RGS4 pot = RGS4 potentiation or activation; HEK293 M3R/inducible RGS4, carbachol calcium flux Fluo4; active compounds read low; B-score at 10 µM; 310,000 compounds, 0.92% hits; AID 463111;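 active means B-score of the integrated calcium signal more than 4 SD below the library mean, with starting fluorescence not abnormally high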;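 further: negative B-score means reduced calcium response which marks RGS4 activation or potentiation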
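test system = M3R-expressing HEK293 line, RGS4 induced by doxycycline | probe or stimulus = carbachol at ECmax as muscarinic agonist stimulus | timing = dye loading 30 min 37 °C, buffer rest 30 min RT | signal = calcium dye Fluo4 fluorescence | evaluation = B score from integrated fluorescence ratio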
RGS4 block = human RGS4 inhibition. P49798. HEK293 M3R/RGS4 inducible, Fluo-4 calcium flux; active compounds read high; triggered by carbachol at its EC20. B-score at 10 µM. 310,000 compounds, 0.45% hits;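 active means B-score, a plate-corrected calcium signal, over three deviations above library mean, with baseline fluorescence within five deviations of library mean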;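 further: RGS4 expression induced by doxycycline in cells with stable M3 receptor; B-score is computed from the integrated fluorescence ratio over baseline after carbachol; higher B-score means a larger calcium signal and so more RGS4 inhibition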
Target sequence (P49798 whole entry, looked up): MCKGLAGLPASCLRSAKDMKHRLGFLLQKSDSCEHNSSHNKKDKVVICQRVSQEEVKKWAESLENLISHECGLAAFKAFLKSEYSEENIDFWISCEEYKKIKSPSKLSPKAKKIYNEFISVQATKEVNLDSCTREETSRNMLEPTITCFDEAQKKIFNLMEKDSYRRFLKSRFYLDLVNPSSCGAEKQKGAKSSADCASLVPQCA
MrgX1 allo conf = human MrgX1 positive allosteric modulation, re-confirmation; shares compounds with MrgX1 allo act; MrgX1-HEK293, Fluo-4 calcium fluorescence, FDSS; 1,200 compounds, 13% hits; AID 602413; activation (ratio percentage), % at 10 µM;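 active means ratio at least 3 SD above the weak peptide control, stable starting fluorescence, no direct agonism earlier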;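 further: compound followed by low BAM8-22 agonist challenge near EC20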
MrgX1 ant reconf = human MrgX1 receptor antagonism, re-confirmation screen; MrgX1-HEK293, BAM8-22 calcium flux, Fluo-4; active compounds read low; AID 602420; remaining BAM8-22 calcium response % of control (active compounds read low), % at 10 µM; 2,300 compounds, 19% hits; shares compounds with MrgX1 antagonist;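 active means remaining agonist calcium response no higher than 100% minus 3 SD of agonist-only control wells, with starting fluorescence near control levels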;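 further: agonist BAM8-22 given at a near maximal EC90 to ECmax level; peak minus minimum fluorescence divided by baseline after agonist addition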
HEK293 Ca flux = MrgX1 antagonist counter-screen hit in parental HEK293 cells; shares compounds with MrgX1 antagonist; Fluo-4 calcium fluorescence, FDSS; fluorescence ratio F(max-min)/F0 at 10 µM; 4,000 compounds, 2% hits; AID 624111;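 active means duplicate-averaged calcium fluorescence ratio at least three times the standard deviation of buffer wells, a nonspecific response in parental cells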
HEK293 Ca counter = activity in parental HEK293 cells without MrgX1. shares compounds with MrgX1 antagonist. parental HEK293 calcium flux, Fluo-4 fluorescence ratio; active compounds read high. fluorescence ratio F(max-min)/F0 at 10 µM. 4,000 compounds, 0.4% hits;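 active means calcium fluorescence ratio, averaged over duplicates, at least 3 SD of the buffer-well ratio, meaning a nonspecific response in receptor-free cells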;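 further: untransfected parental HEK293 lacking MrgX1 used as counterscreen for MrgX1 allosteric activators; fluorescence change taken during the second addition on a kinetic imager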
HEK293 Ca cntr2 = MrgX1 activator counter-screen hit in parental HEK293 cells; shares compounds with MrgX1 antagonist; Fluo-4 calcium fluorescence (FDSS); active compounds read high; fluorescence ratio F(max-min)/F0 at 10 µM; 4,000 compounds, 8.7% hits; AID 624115;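 active means calcium fluorescence ratio at least three times the spread of buffer wells, meaning a non-specific response in parental cells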
Of the large screens only hits and unclear results are named; the others gave an inactive call (follow-up assays come after a bar, where shown). A selection: hits, their analogues and other compounds. The true share with any hit is near 3.8%.

O=C(NCc1cccc(C(F)(F)F)c1)C1CC(c2c(Cl)cccc2Cl)=NO1 (stereo not drawn)	none (no result: Hep lipid drop)
O=C(NN=C1CCCC1)c1cccc(Br)c1	none
CCCCc1ccc(S(=O)(=O)Nc2ccc(C)c(NS(C)(=O)=O)c2)cc1	MrgX1 allo act 9.7 | MrgX1 allo conf inactive | HEK293 Ca flux inactive | HEK293 Ca counter inactive | HEK293 Ca cntr2 inactive
Cc1ccc(CN2CCN(C3CCOCC3)CC2CCO)cc1 (stereo not drawn)	MrgX1 allo act 8.9 | MrgX1 allo conf inactive | HEK293 Ca flux inactive | HEK293 Ca counter inactive | HEK293 Ca cntr2 inactive
CCCCCCSc1cccc(-c2nc3ccc(Cl)cn3c2NCc2ccccc2)c1	none (no result: Hep lipid drop)
CCCCCCn1c(N2CCCC2)nc2c1c(=O)[nH]c(=O)n2C	MrgX1 allo act 11.9 | MrgX1 allo conf 9.9% | HEK293 Ca flux inactive | HEK293 Ca counter inactive | HEK293 Ca cntr2 inactive
Cc1oc2c(c(=O)c1C)C(=O)CC(c1ccccc1)C2 (stereo not drawn)	none (no result: Hep lipid drop)
CSc1nsc2nc(=O)c(/C=C3\C=Nc4ccccc43)c(N)n12	MrgX1 allo act 57 | MrgX1 allo conf 15% | HEK293 Ca flux inactive | HEK293 Ca counter inactive | HEK293 Ca cntr2 inactive
Cc1cc(C)n2nc(SCCCC(=O)c3ccc(F)cc3)nc2n1	none
O=C1/C(=C/c2ccc([N+](=O)[O-])cc2)CCc2ccccc21	none
CCOC(=O)c1nn(-c2ccc(F)cc2)cc1O	MrgX1 allo act 8.43 | MrgX1 allo conf inactive | HEK293 Ca flux inactive | HEK293 Ca counter inactive | HEK293 Ca cntr2 inactive
Cc1cc(=O)oc2c3c(cc(OCC(=O)N[C@@H](Cc4ccccc4)C(=O)O)c12)OC(C)(C)CC3	none (no result: Hep lipid drop)
O=C(CCC(=O)N1CCN(Cc2ccc(F)cc2)CC1)Nc1nnc(C(F)(F)F)s1	none
COc1ccc2[nH]c3c(NCCC4=CCCCC4)ncnc3c2c1	none (no result: MrgX1 agonist, MrgX1 allo act, MrgX1 antagonist)
CCN1CCN(CCNC(=O)c2ccc3c(c2)N(Cc2ccc(F)cc2)C(=O)/C(=C/c2ccccc2)S3)CC1	MrgX1 allo act 21, MrgX1 antagonist -16 | MrgX1 allo conf inactive | MrgX1 ant reconf 66% | HEK293 Ca flux inactive | HEK293 Ca counter inactive | HEK293 Ca cntr2 inactive
CCOC(=O)c1c(C)nc(-c2ccccc2)nc1N	MrgX1 allo act 7.43 | MrgX1 allo conf inactive | HEK293 Ca flux inactive | HEK293 Ca counter inactive | HEK293 Ca cntr2 inactive
CC(=O)N(CCc1ccccc1)Cc1cc2ccc(C)c(C)c2[nH]c1=O	MrgX1 allo act 8.6 | MrgX1 allo conf 2.4% | HEK293 Ca flux inactive | HEK293 Ca counter inactive | HEK293 Ca cntr2 inactive
CCOC(=O)c1c(-c2ccccc2)oc2ccc(OC(C)C(=O)O)cc12 (stereo not drawn)	MrgX1 allo act 7.7 | MrgX1 allo conf inactive | HEK293 Ca flux inactive | HEK293 Ca counter inactive | HEK293 Ca cntr2 inactive
COc1cccc(Nc2nc(NCCO)nc(N3CCCC3)n2)c1	none (no result: Hep lipid drop)
COc1ccc(-n2c(COc3ccc(Cl)cc3)nnc2SCc2ccc(C#N)cc2)cc1	none
CCN(CC)C(=O)C(=O)c1c(-c2ccccc2)[nH]c2ccccc12	MrgX1 allo act 15 | MrgX1 allo conf inactive | HEK293 Ca flux inactive | HEK293 Ca counter inactive | HEK293 Ca cntr2 inactive
Cn1c(=NC(=O)C2CC2)sc2cccc(F)c21	MrgX1 allo act 11 (no result: Hep lipid drop) | MrgX1 allo conf inactive | HEK293 Ca flux inactive | HEK293 Ca counter inactive | HEK293 Ca cntr2 inactive
CCCc1c(C(=O)Nc2ccc(F)cc2F)cnn1-c1ccccc1	MrgX1 allo act 11 | MrgX1 allo conf inactive | HEK293 Ca flux inactive | HEK293 Ca counter inactive | HEK293 Ca cntr2 inactive
COC(=O)C(CC(=O)c1ccc(Cl)cc1)c1ccc(C(C)C)cc1 (stereo not drawn)	MrgX1 allo act 7.1 | MrgX1 allo conf inactive | HEK293 Ca flux inactive | HEK293 Ca counter inactive | HEK293 Ca cntr2 inactive
CC1CN(S(=O)(=O)c2cccc(C(=O)N(Cc3nnc(-c4ccccc4Cl)o3)C3CC3)c2)CC(C)O1 (stereo not drawn)	none (no result: Hep lipid drop)
O=C1c2cccc3c(N4CCCCC4)ccc(c23)C(=O)N1CCO	none (no result: Hep lipid drop)
CC[C@]1(c2ccccc2)C(=O)N(C(=O)OC)N1C(=O)OC	none
COC1Cc2ccccc2N(C(=O)N2CCN(CCO)CC2)c2ccccc21 (stereo not drawn)	MrgX1 allo act 16 (no result: Hep lipid drop) | MrgX1 allo conf inactive | HEK293 Ca flux inactive | HEK293 Ca counter inactive | HEK293 Ca cntr2 inactive
O=c1oc(Cc2ccccc2)nc2ccccc12	none
N#Cc1ccc(COC(=O)c2ccc(N3CCCC3)c([N+](=O)[O-])c2)cc1	none
Cc1cc(C)c(S(=O)(=O)NCCc2ccccc2)c(C)c1	MrgX1 allo act 9.7 | MrgX1 allo conf inactive | HEK293 Ca flux inactive | HEK293 Ca counter inactive | HEK293 Ca cntr2 inactive
O=C(COc1ccc(Cl)cc1Cl)Nc1cccnc1	MrgX1 allo act 8.66 | MrgX1 allo conf inactive | HEK293 Ca flux inactive | HEK293 Ca counter inactive | HEK293 Ca cntr2 inactive
OCC1(CCOc2ccccc2)CCN(Cc2cn[nH]c2-c2ccc(F)cc2)CC1	MrgX1 allo act 11 | MrgX1 allo conf inactive | HEK293 Ca flux inactive | HEK293 Ca counter inactive | HEK293 Ca cntr2 inactive
COC(=O)c1cnn(-c2ccccc2)c1/C=N/NC(=S)Nc1ccc(Cl)cc1	none
CC(C)(C)c1ccc(-c2noc(-c3ccc4c(c3)CCO4)n2)cc1	MrgX1 allo act 7.4, MrgX1 antagonist -5 | MrgX1 allo conf inactive | MrgX1 ant reconf inactive | HEK293 Ca flux inactive | HEK293 Ca counter inactive | HEK293 Ca cntr2 inactive
CCn1c(SCC(=O)Nc2nc(C)c(C)s2)nc2cccnc21	none
Cc1sc2ncn(CCn3cnc4sc(C)c(C)c4c3=O)c(=O)c2c1C	MrgX1 allo act 13 | MrgX1 allo conf inactive | HEK293 Ca flux inactive | HEK293 Ca counter inactive | HEK293 Ca cntr2 inactive
Cc1ccc(C)n1-n1cnc2sc(-c3ccccc3)cc2c1=O	MrgX1 allo act 7.8 | MrgX1 allo conf inactive | HEK293 Ca flux inactive | HEK293 Ca counter inactive | HEK293 Ca cntr2 inactive
Clc1ccc(-c2cc3ccccc3nc2N2CCCC2)cc1	none

Screens deposited in PubChem BioAssay by several laboratories.
